# Only some compounds are listed: those with a hit (about 2.9% of all), similar ones and a draw of the others.
# GalR3 antag = antagonists of human GalR3 | O60755 | HEK293 GalR3-CNG cAMP membrane potential fluorescence; galR3 body fused to GalR1 C-terminus | inhibition, % at 3 µM | 0.44% of 360,000 active;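 active means inhibition above the screen-wide average plus 3 SD, cut at about 13% in these data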;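 further: forskolin and galanin both at EC90 stimulate the cells; cAMP rise reported by CNG channel membrane potential dye signal; 0% = forskolin plus galanin with DMSO and 100% = forskolin alone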
# MC4R ag barr = human MC4R agonism via beta-arrestin; activation, % at 8.9 µM; U2OS MC4R beta-arrestin complementation, luminescence; percent of melanotan II response, DMSO zero; 0.98% of 360,000 active; AID 540308;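 active means activation above a per-plate cutoff, the mean activation of sample wells on that plate plus 3 SD, cut at about 8% in these data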
# MC4R antagonist = human MC4R antagonism in cAMP assay. 0.48% of 360,000 active. P32245. MC4R-expressing cells, MTII-stimulated cAMP, LANCE TR-FRET. inhibition, % at 6.5 µM;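 active means inhibition above its plate's cutoff, the mean of tested wells on that plate plus 3 SD, cut at about 29% in these data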;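 further: 0% = Melanotan II alone and 100% = Melanotan II plus saturating MCL0020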
#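 Material: human MC4R-expressing U2OS cells. Probe or stimulus: Melanotan II challenge. Dosing: 6.5 µM single dose. Times: 30-min compound, 1-h challenge, 1-h detection, room temperature. Technique: TR-FRET with Eu-cAMP and labeled anti-cAMP, 671 nm. Replication: singlicate.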
# Efflux pump mplx = antifungal efflux pump inhibition, Nile Red retention; inhibition, % at 10 µM; S. cerevisiae Candida pump triplex; 0.44% of 330,000 active;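 active means plate passing quality check with inhibition over a set limit, or well fluorescence over plate mean plus 4 SD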;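 further: Nile Red retained in pooled yeast measured as flow cytometry median fluorescence; 0% = buffer negative control and 100% = Enniatin B positive control; higher means more Nile Red kept so more efflux inhibition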
# TAG inh = reduces triacylglycerol accumulation in H9c2 cells; 0.66% of 230,000 active; Nile Red lipid (TAG) fluorescence; cells loaded with 200 µM oleic acid; inhibition, % at 12.5 µM;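 active means pattern-corrected inhibition of lipid staining of at least 50% with the nuclear-stain viability signal not falling by more than 50%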;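 further: 0% = DMSO wells and 100% = triacsin C control wells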
# Calb FLC = C. albicans growth modulation with fluconazole | C. albicans CaCi-2 + fluconazole, Alamar Blue growth, 48 h | 0.57% of 300,000 active | growth inhibition, % (test concentration not listed);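 active means growth inhibition above about 58% in most replicates, limit read from the data, passing the limit was not always enough; inconclusive means exactly half the replicates above a set limit; inactive means most replicates below a set limit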;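 further: all wells also contain fluconazole at 8 µg/ml as a sub-toxic cotreatment; 0% = median of DMSO wells and 100% = median of geldanamycin control wells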
# MC4R barr conf = human MC4R beta-arrestin agonism confirmation | shares compounds with MC4R ag barr | U2OS MC4R beta-arrestin recruitment, luminescence; scaled DMSO 0%, Melanotan II 100% | activation, % at 8.9 µM | 31% of 2,400 active | AID 602192;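 active means mean activation across replicates above the hit cutoff set in the earlier primary screen, cut at about 8% in these data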
# MOR-DOR barr ag = activates mu-delta opioid heterodimer, MC4R agonist counter-screen; shares compounds with MC4R ag barr; U2OS PathHunter beta-arrestin, beta-gal luminescence; percent of deltorphin B response, DMSO zero; activation, % at 9.2 µM; 5.8% of 2,400 active; AID 602194;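 active means mean activation across replicates exceeds the hit threshold derived in the earlier primary screen, cut at about 18% in these data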;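 further: 100% = deltorphin B at 0.9 µM final and 0% = DMSO alone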
# Target sequence (P35372 whole entry, looked up): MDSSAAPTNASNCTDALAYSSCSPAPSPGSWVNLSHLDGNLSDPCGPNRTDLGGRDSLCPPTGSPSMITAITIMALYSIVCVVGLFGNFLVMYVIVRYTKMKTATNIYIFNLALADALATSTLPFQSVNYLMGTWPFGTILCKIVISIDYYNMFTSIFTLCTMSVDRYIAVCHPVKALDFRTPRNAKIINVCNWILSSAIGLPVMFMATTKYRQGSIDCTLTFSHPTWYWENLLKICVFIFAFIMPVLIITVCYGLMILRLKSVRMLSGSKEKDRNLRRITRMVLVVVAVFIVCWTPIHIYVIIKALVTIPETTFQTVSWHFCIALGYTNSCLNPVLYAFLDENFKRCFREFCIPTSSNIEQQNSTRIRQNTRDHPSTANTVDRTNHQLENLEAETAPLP
# Target sequence (P41143 whole entry, looked up): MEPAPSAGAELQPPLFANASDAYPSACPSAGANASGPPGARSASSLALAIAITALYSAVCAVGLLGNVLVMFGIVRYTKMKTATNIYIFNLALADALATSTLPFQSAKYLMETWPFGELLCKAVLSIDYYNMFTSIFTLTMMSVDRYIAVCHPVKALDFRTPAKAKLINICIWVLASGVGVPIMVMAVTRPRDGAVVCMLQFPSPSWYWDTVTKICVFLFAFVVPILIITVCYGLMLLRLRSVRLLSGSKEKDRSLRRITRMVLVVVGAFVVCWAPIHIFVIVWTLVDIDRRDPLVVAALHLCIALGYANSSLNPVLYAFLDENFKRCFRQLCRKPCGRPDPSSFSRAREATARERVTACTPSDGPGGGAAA
# Active calls of the source: *; ? = inconclusive; nt = not tested or not shown; ! = a repeat was not active.
SMILES,GalR3 antag,MC4R ag barr,MC4R antagonist,Efflux pump mplx,TAG inh,Calb FLC,MC4R barr conf,MOR-DOR barr ag
CCCOc1ccc(C(=O)Nc2nc(C)c(Cc3ccc4c(c3)OCO4)s2)cc1,-6.5,47.2*,3.0,-0.1,50.0,8.9,12.7*,4.2
COc1ccc(C(=O)Nc2cccc([N+](=O)[O-])c2)cc1Br,9.8,22.0*,-9.6,0.2,20.5,4.7,8.9*,12.8
COC(=O)c1cn(CCOc2ccc(C)cc2)c2ccccc12,-6.7,5.8,2.1,0.1,nt,-9.8,nt,nt
CCN(CC)S(=O)(=O)c1ccc(N2CC(C(=O)NCc3ccco3)CC2=O)cc1 (stereo not given),-5.7,2.6,10.2,nt,0.6,nt,nt,nt
C=C(C)CNC(=S)NNC(=O)CCn1c2ccc(Cl)cc2c2cc(Cl)ccc21,-1.9,10.8*,-0.6,-0.3,nt,1.6,6.3,2.7
Cc1nn(-c2nc3ccccc3s2)c(C)c1Oc1ccccc1O,nt,21.9*,2.5,0.0,nt,1.1,-0.1,4.7
Nc1c(N=Nc2cccc(Cl)c2)c(=O)[nH]n1-c1ccccc1,-3.2,13.0*,7.1,0.0,28.7,-3.9,6.4,3.7
O=C(CCN1C(=O)c2ccccc2C1=O)Oc1ccc2ccccc2c1,-1.0,0.4,-0.3,-0.2,6.9,4.8,nt,nt
COc1ccc(CCN2CC(C(=O)NCc3cccc(F)c3)CCC2=O)cc1 (stereo not given),-7.1,0.1,3.7,nt,2.9,nt,nt,nt
CC(=O)c1ccc(NC(=O)c2sc3nc(C)c(C)c(C)c3c2N)cc1,-8.6,-1.9,1.4,0.2,3.9,3.7,nt,nt
C[C@H](CO)N1C[C@H](C)[C@@H](CN(C)C(=O)Nc2ccnc(N3CCOCC3)c2)OCc2cn(nn2)CCCC1=O,-6.7,nt,nt,nt,nt,nt,nt,nt
Cc1ccc(S(=O)(=O)N2CCN(C(=O)CCC(=O)Nc3ccc(Br)c(C)c3)CC2)cc1,-6.9,-0.7,0.1,nt,-10.3,nt,nt,nt
CCc1c(C(=O)Nc2cc(C)ccc2OC)[nH]c(C)c1C(C)=O,-4.6,11.4*,2.7,-0.1,-6.1,-32.2,10.5*,5.5
O=C1CC(c2cc(Br)ccc2F)c2cc3c(cc2N1)CCC3 (stereo not given),nt,16.3*,-21.8,0.0,nt,0.7,3.3,3.9
Cc1ccc(-c2csc(N(C)C(=O)c3c(C)nn(-c4ccccc4)c3Cl)n2)cc1,-9.5,15.7*,0.9,0.2,nt,-5.6,7.7,3.2
CN1CCN(C(=O)c2cccc3c(-c4ccc(F)c(F)c4)coc23)CC1,nt,-1.8,-5.6,nt,11.9,nt,nt,nt
Cc1c(C(C)C)c(=O)n(-c2ccc(S(=O)(=O)N3CCOCC3)cc2)n1C,2.3,0.2,9.3,-0.1,-6.4,-15.1,nt,nt
CCCCCCCCCCOC(=O)Cn1c(COc2ccc(OC)cc2)[n+](C)c2ccccc21,nt,34.7*,8.2,0.2,nt,-11.1,18.7*,23.9*!
CN(C)CCOc1nc(-c2ccccc2)nc2c1oc1ccccc12,-4.9,16.4*,-0.5,0.2,nt,31.4,3.8,5.6
O=S(=O)(c1ccc2nc(-c3ccccc3)[nH]c2c1)N1CCN(c2cccc(Cl)c2)CC1,-12.6,15.2*,5.1,0.7,nt,-0.8,4.6,7.9
COc1ccc(C2Nc3ccccc3C(=O)N2NS(C)(=O)=O)cc1 (stereo not given),-2.0,0.2,11.4,-0.1,8.6,-8.2,nt,nt
CC(C)(O)C(=O)NNC(=S)Nc1cccc(C(F)(F)F)c1,-7.3,-5.7,6.1,-0.1,1.9,-3.2,nt,nt
CCOc1cc(C(=S)N2CCOCC2)ccc1OC(=O)/C=C/c1ccc(OC)c(OC)c1,-10.4,11.5*,5.6,-0.2,nt,0.7,0.1,2.1
COc1cccc(/C=C/C(=O)OCC(=O)c2ccc(Br)cc2)c1,-5.5,-1.1,5.3,nt,-14.3,nt,nt,nt
O=C(Cn1c(=O)n(CC2CCCO2)c(=O)c2ccccc21)c1ccc(Cl)c(Cl)c1 (stereo not given),-0.7,10.7*,6.3,-0.1,6.5,9.1,-0.5,3.4
SMILES,GalR3 antag,MC4R ag barr,MC4R antagonist,Efflux pump mplx,TAG inh,Calb FLC,MC4R barr conf,MOR-DOR barr ag
COc1ccccc1CCNC(=O)C1CCN(c2nnc(C)c3c(C)n(-c4ccc(C)cc4)nc23)CC1,-10.0,10.3*,12.7,0.2,nt,27.5,3.0,2.6
O=C(Nc1ccccc1)c1sc(Cl)nc1-c1ccccc1,-8.9,-1.2,16.7,0.2,nt,44.4,nt,nt
COc1ccc(-c2cc(C(=O)Nc3ccccc3SC)no2)cc1OC,-5.2,39.3*,-4.9,0.1,nt,23.2,3.0,13.2
C[C@@H](CO)NC(=O)c1[nH]cnc1C(=O)Nc1ccccc1,-5.0,nt,nt,nt,nt,nt,nt,nt
Cc1ccc2nc(SCC(=O)Nc3cc(C)on3)c(C)cc2c1,-4.1,11.1*,-0.8,0.1,nt,8.0,6.8,4.7
O=C(NC(c1ccccc1)c1ccc2ccccc2n1)C1CCN(CCOc2ccc(Cl)cc2Cl)CC1 (stereo not given),-6.4,39.0*,12.6,nt,-10.8,nt,18.4*,7.4
CN1C(=O)c2ccccc2CC12c1ccccc1C(=O)N2C (stereo not given),-0.2,-1.7,5.6,nt,-5.9,nt,nt,nt
CC1CCc2nc(NC(=O)CSc3nc4ccccc4o3)sc2C1 (stereo not given),-7.3,13.9*,2.7,0.0,-2.4,6.6,3.9,9.9
COc1ccccc1CNC(=O)Nc1nc(C(N)Cc2ccc(Cl)cc2)cs1 (stereo not given),-9.1,25.5*,5.6,nt,106.5,nt,40.2*,23.4*
CC(C)(C)c1cc(-c2ccco2)c(C#N)c(SCC#N)n1,-1.1,19.4*,13.5,-0.1,10.6,-4.1,1.1,6.7
CCC(=O)N1CCCC(C)(C(=O)Nc2ccc(OC(F)F)cc2)C1 (stereo not given),6.1,-0.5,-0.9,nt,-7.1,nt,nt,nt
CC(=O)Nc1cc(-c2cccc(F)c2)cn2c(-c3ccc(F)c(Cl)c3)cnc12,-3.7,15.8*,4.5,nt,1.2,nt,19.1*,2.7
CCOC(=O)c1ccc(Nc2nc(C)nc3c2nnn3Cc2ccccc2)cc1,-1.6,20.1*,3.7,0.1,nt,7.0,3.2,5.7
CCOc1ccc(NC(=O)/C=C/c2ccccc2)c([N+](=O)[O-])c1,-4.3,12.9*,-9.2,-0.2,nt,8.8,2.5,9.0
COc1ccccc1CCNC(=O)c1cc(-c2ccncc2)nc2ccc(Br)cc12,-0.3,18.1*,6.5,nt,13.9,-5.2,10.4*,3.9
COc1ccccc1CNC(=O)CN(c1cccc([N+](=O)[O-])c1)S(C)(=O)=O,-7.4,-1.8,25.8,-0.3,2.9,2.2,nt,nt
COc1ccc(O)c(/C=N/NC(=S)Nc2cccc(S(=O)(=O)N(C)C)c2)c1,-11.8,-2.2,-11.4,0.1,nt,-3.7,nt,nt

# Source: PubChem BioAssay (several laboratories)
